Test results from ChEMBL document CHEMBL4024758, “Structure-Based Design and Discovery of New M2 Receptor Agonists” (J Med Chem, 2017).
Activity calls are given as the source filed them. The rule behind the calls is not given here.

Columns and labels:
[1] = target: T1, Muscarinic acetylcholine receptor M2 (Homo sapiens) (UniProt P08172); experiment: Agonist activity at human recombinant muscarinic M2 receptor co-expressed with Galphaqi5-HA in African green monkey COS7 cells assessed as IP accumulation after 2 hrs in presence of myo-[3H]inositol by liquid scintillation counting method relative to carbachol; assay type: functional
T1 sequence (whole entry): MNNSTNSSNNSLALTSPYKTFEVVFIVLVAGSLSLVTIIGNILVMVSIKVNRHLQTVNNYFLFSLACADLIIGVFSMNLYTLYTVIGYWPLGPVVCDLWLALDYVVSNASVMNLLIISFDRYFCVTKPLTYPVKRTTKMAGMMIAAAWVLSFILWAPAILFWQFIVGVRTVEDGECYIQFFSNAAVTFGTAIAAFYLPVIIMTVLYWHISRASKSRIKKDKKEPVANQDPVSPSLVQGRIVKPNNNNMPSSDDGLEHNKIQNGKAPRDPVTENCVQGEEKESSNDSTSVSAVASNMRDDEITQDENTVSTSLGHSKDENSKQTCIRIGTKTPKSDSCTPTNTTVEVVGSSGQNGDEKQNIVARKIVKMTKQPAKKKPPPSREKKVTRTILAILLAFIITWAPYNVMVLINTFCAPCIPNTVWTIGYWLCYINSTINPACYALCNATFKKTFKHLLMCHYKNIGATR

[2] = target: T2, Muscarinic acetylcholine receptor M2 (Homo sapiens, UniProt P08172); experiment: Displacement of [3H]N-methyl-scopolamine bromide from human recombinant muscarinic M2 receptor expressed in HEK293T cell membranes after 1 hr by liquid scintillation counting method; design: species or system HEK-293T
T2 sequence (P08172 whole entry): T1 sequence (whole entry)

[3] = target: T1, Muscarinic acetylcholine receptor M2 (Homo sapiens); experiment: Agonist activity at Gi/o protein-coupled recombinant human muscarinic M2 receptor expressed in CHO-FlpIn cells preincubated for 60 mins followed by [35S]GTPgammaS addition after 30 mins by liquid scintillation counting method relative to ACh; assay type: functional, cell-based
Method in brief: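 Membranes (15 μg) came from CHO cells stably expressing M2R. They were equilibrated 60 min at 30 °C in buffer containing GDP plus ACh or compound. [35S]GTPγS (1 nM) was then added for 30 min at 30 °C. Samples were filtered on GF/B filters, washed with ice-cold 0.9% NaCl and counted by scintillation.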

[4] = target: T3, Muscarinic acetylcholine receptor M1 (Homo sapiens, UniProt P11229); experiment: Agonist activity at Gq/11 coupled recombinant human muscarinic M1 AChR expressed in CHO-FlpIn cells assessed as IP-one accumulation after 40 mins by HTRF assay; assay type: cell-based
T3 sequence (P11229 whole entry): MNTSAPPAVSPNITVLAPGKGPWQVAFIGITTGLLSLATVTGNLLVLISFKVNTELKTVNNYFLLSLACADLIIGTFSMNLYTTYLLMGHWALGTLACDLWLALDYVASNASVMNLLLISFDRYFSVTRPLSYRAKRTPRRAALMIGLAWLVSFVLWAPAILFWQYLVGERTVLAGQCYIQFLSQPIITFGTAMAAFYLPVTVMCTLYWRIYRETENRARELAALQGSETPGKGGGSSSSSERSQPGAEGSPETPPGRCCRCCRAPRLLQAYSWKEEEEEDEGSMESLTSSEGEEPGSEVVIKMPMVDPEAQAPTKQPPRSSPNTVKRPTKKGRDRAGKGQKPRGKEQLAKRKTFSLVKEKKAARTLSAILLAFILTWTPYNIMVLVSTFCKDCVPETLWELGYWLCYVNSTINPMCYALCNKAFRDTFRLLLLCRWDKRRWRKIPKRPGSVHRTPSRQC

[5] = target: T3, Muscarinic acetylcholine receptor M1; experiment: Displacement of [3H]N-methyl-scopolamine from human recombinant muscarinic M1 receptor expressed in CHO-FlpIn cells after 6 hrs by liquid scintillation counting method; assay type: cell-based; conditions: read-out: Ki(app)
[6] = target: T2, Muscarinic acetylcholine receptor M2; experiment: Displacement of [3H]N-methyl-scopolamine from human recombinant muscarinic M2 receptor expressed in CHO-FlpIn cells after 6 hrs by liquid scintillation counting method; assay type: cell-based; conditions: read-out: Ki(app)
[7] = target: T1, Muscarinic acetylcholine receptor M2 (Homo sapiens); experiment: Agonist activity at recombinant human muscarinic M2 receptor expressed in CHO cells assessed as upregulation in ERK1/2 phosphorylation after 5 mins by alphascreen assay relative to ACh; assay type: cell-based
[8] = target: T2, Muscarinic acetylcholine receptor M2; experiment: Agonist activity at Gi/o protein-coupled recombinant human muscarinic M2 receptor expressed in CHO-FlpIn cells preincubated for 60 mins followed by [35S]GTPgammaS addition measured after 30 mins by liquid scintillation counting method; assay type: functional, cell-based
[9] = target: T4, Muscarinic acetylcholine receptor M3 (Homo sapiens, UniProt P20309); experiment: Displacement of [3H]N-methyl-scopolamine bromide from human recombinant muscarinic M3 receptor expressed in HEK293T cell membranes after 1 hr by liquid scintillation counting method; assay type: cell-based, HEK-293T
Target sequence in this assay (P20309 whole entry): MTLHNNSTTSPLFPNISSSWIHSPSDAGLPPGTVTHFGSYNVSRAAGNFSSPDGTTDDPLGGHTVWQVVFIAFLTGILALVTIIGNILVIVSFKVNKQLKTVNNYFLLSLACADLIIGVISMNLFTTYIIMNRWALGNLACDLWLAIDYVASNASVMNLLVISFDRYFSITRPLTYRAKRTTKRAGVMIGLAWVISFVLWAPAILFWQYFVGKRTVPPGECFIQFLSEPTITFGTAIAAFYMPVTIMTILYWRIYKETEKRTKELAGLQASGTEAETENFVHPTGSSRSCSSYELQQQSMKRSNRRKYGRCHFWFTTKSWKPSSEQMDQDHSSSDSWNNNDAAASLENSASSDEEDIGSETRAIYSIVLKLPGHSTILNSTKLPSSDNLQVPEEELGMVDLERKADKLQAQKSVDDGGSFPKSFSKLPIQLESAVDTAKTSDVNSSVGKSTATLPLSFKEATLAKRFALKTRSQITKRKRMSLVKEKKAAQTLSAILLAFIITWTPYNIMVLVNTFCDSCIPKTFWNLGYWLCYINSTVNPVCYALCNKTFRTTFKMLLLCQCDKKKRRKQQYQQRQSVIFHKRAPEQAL

[10] = target: T2, Muscarinic acetylcholine receptor M2; experiment: Agonist activity at recombinant human muscarinic M2 receptor expressed in HEK293 cells assessed as inhibition of forskolin-mediated cAMP accumulation after 10 mins by FRET assay; assay type: functional, cell-based
[11] = target: T4, Muscarinic acetylcholine receptor M3; experiment: Displacement of [3H]N-methyl-scopolamine from human recombinant muscarinic M3 receptor expressed in CHO-FlpIn cells after 6 hrs by liquid scintillation counting method; assay type: cell-based; conditions: read-out: Ki(app)
Target sequence in this assay (P20309 whole entry): as above

[12] = target: T1, Muscarinic acetylcholine receptor M2 (Homo sapiens); experiment: Agonist activity at Gi/o coupled recombinant human M2 mAChR expressed in CHO-FlpIn cells assessed as IP-one accumulation after 40 mins by HTRF assay; assay type: cell-based
Method in brief: (§1)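 Stably transfected CHO-FlpIn whole cells, 20000/well, grown overnight at 37 °C with 5% CO2. Cells were washed with PBS, then held 60 min at 37 °C in HEPES stimulation buffer with 50 mM LiCl, pH 7.4. ACh or test ligand was added and incubated 40 min.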

[13] = target: T4, Muscarinic acetylcholine receptor M3; experiment: Agonist activity at Gq/11 coupled recombinant human M3 mAChR expressed in CHO-FlpIn cells assessed as IP-one accumulation at 100 uM after 40 mins by HTRF assay relative to ACh; assay type: cell-based
Target sequence in this assay (P20309 whole entry, looked up): as the sequence (P20309 whole entry) above

[14] = target: T2, Muscarinic acetylcholine receptor M2; experiment: Agonist activity at recombinant human muscarinic M2 receptor expressed in CHO cells assessed as upregulation in ERK1/2 phosphorylation after 5 mins by alphascreen assay; assay type: cell-based
[15] = target: T4, Muscarinic acetylcholine receptor M3
Target sequence in this assay (P20309 whole entry): as above

[16] = target: T2, Muscarinic acetylcholine receptor M2; experiment: Agonist activity at human recombinant muscarinic M2 receptor co-expressed with Galphaqi5-HA in African green monkey COS7 cells assessed as IP accumulation after 2 hrs in presence of myo-[3H]inositol by liquid scintillation counting method; assay type: functional
[17] = target: T2, Muscarinic acetylcholine receptor M2; experiment: Agonist activity at recombinant human muscarinic M2 receptor expressed in HEK293 cells co-expressing beta-arrestin assessed as increase in beta-arrestin recruitment after 24 hrs by Bright-Glo luminescence assay; assay type: cell-based
Method in brief: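 HEK293 cells stably expressing tTA-dependent luciferase and β-arrestin-TEV protease, transiently transfected with M2-TEV-tTA; next day plated 15000 cells/well in DMEM 1% FBS on poly-D-lysine; after ≥6 h, compounds 0–100 μM in HBSS-HEPES; following day Bright-Glo added, luminescence after 20 min; 4–5 experiments in triplicate.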

[18] = target: T1, Muscarinic acetylcholine receptor M2 (Homo sapiens); experiment: Agonist activity at recombinant human muscarinic M2 receptor expressed in HEK293 cells co-expressing beta-arrestin assessed as increase in beta-arrestin recruitment after 24 hrs by Bright-Glo luminescence assay relative to ACh; assay type: cell-based
Method in brief: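 HEK293 cells stably expressing tTA-dependent luciferase and β-arrestin-TEV protease were transiently transfected with M2-TEV-tTA. Next day, cells were plated at 15000/well in DMEM with 1% FBS. After ≥6 h, compound (0–100 μM, in HBSS-HEPES pH 7.4) was added. The following day, luminescence was read with Bright-Glo. Results are from 4–5 experiments in triplicate.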

[19] = target: T1, Muscarinic acetylcholine receptor M2 (Homo sapiens); experiment: Agonist activity at recombinant human muscarinic M2 receptor expressed in HEK293 cells assessed as inhibition of forskolin-mediated cAMP accumulation after 10 mins by FRET assay relative to ACh; assay type: functional, cell-based
Method in brief: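 HEK293 cells stably expressed the Epac FRET cAMP sensor and M2AChR-tetO, induced with 2 μg/mL doxycycline and 1 mM sodium butyrate for 40 h. Basal CFP/YFP was read after 20 min at 37 °C. […] Basal was subtracted; results are from 4–5 experiments in duplicate.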

[20] = target: Neuronal acetylcholine receptor; alpha4/beta2 (Homo sapiens, UniProt P17787+P43681); experiment: Displacement of [3H]cytisine from alpha4beta2 nAChR expressed in human recombinant SH-SY5Y cell membranes after 120 mins
[21] = target: T5, Muscarinic acetylcholine receptor M1 (Homo sapiens) (UniProt P11229); experiment: Agonist activity at Gq/11 coupled recombinant human M1 mAChR expressed in CHO-FlpIn cells assessed as IP-one accumulation after 40 mins by HTRF assay relative to ACh; assay type: cell-based; method in brief: as §1
T5 sequence (whole entry): T3 sequence (P11229 whole entry)

[22] = target: T3, Muscarinic acetylcholine receptor M1; experiment: Displacement of [3H]N-methyl-scopolamine bromide from human recombinant muscarinic M1 receptor expressed in HEK293T cell membranes after 1 hr by liquid scintillation counting method; assay type: cell-based, HEK-293T
[23] = target: T4, Muscarinic acetylcholine receptor M3; remark: listed apart in the source
Target sequence in this assay (P20309 whole entry, looked up): as the sequence (P20309 whole entry) above

[24] = target: T3, Muscarinic acetylcholine receptor M1; experiment: Agonist activity at recombinant human muscarinic M1 receptor expressed in CHO cells assessed as upregulation in ERK1/2 phosphorylation after 5 mins by alphascreen assay; assay type: cell-based
[25] = target: T5, Muscarinic acetylcholine receptor M1 (Homo sapiens); experiment: Agonist activity at recombinant human muscarinic M1 receptor expressed in CHO cells assessed as upregulation in ERK1/2 phosphorylation after 5 mins by alphascreen assay relative to ACh; assay type: cell-based
[26] = target: T1, Muscarinic acetylcholine receptor M2 (Homo sapiens); conditions: 10 uM

Sequence of Neuronal acetylcholine receptor; alpha4/beta2 (P17787 whole entry): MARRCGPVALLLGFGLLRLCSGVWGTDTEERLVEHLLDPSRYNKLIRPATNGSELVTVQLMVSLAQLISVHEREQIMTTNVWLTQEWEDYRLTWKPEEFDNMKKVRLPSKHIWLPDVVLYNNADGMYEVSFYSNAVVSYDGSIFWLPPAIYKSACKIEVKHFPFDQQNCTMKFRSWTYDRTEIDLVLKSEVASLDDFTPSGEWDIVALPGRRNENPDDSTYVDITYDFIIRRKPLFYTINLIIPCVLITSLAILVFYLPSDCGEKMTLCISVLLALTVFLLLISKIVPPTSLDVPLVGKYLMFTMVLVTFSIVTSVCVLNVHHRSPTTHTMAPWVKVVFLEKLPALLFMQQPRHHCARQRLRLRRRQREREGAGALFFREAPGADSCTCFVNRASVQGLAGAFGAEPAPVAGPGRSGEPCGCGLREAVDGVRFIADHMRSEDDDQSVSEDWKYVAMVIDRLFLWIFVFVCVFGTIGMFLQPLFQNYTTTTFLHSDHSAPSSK
Sequence of Neuronal acetylcholine receptor; alpha4/beta2 (P43681 whole entry): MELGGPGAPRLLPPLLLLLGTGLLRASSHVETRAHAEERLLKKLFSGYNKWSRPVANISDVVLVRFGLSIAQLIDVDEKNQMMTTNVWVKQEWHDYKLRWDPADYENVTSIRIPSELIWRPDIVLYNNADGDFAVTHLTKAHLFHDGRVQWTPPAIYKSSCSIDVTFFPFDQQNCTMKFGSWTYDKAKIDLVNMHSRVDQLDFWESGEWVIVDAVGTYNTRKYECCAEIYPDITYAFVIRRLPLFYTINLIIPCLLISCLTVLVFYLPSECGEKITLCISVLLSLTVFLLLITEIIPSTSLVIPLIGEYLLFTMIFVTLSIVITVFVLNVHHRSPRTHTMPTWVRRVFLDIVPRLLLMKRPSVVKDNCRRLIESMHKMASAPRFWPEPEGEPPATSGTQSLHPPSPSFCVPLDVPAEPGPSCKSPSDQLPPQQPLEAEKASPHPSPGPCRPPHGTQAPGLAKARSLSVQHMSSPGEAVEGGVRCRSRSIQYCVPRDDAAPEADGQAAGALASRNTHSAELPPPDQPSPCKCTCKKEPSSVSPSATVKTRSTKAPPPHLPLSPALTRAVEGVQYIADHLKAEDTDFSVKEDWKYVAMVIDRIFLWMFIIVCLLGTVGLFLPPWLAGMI

Question: Which Emax [1] does the source give for C[N+](C)(C)CCc1ccc2c(c1)OCC2 here?
Answer: Its Emax is 62%.

Question: What about the Ki [2] of the same molecule?
Answer: The Ki was 13 µM.

Question: And the Emax [3]?
Answer: Its Emax is 100%.

Question: And the EC50 [4]?
Answer: The EC50 was 4.8 µM.

Question: And the Ki [5]?
Answer: Its Ki is 6.8 µM.

Question: What about the Ki [6] of the same molecule?
Answer: Its Ki is 2 µM.

Question: What about the Emax [7] of the same molecule?
Answer: The Emax was 100%.

Question: What about the EC50 [8] of the same molecule?
Answer: The EC50 was 3.3 µM.

Question: And the Ki [9]?
Answer: Its Ki is 6.3 µM.

Question: What about the EC50 [10] of the same molecule?
Answer: The EC50 was 11 µM.

Question: What about the Ki [11] of the same molecule?
Answer: The Ki was 7.8 µM.

Question: And the Activity [12]?
Answer: The Activity was “inactive”.

Question: And the Emax [13]?
Answer: The Emax was 17%.

Question: And the EC50 [14]?
Answer: The EC50 was 0.24 µM.

Question: What about the EC50 [15] of the same molecule?
Answer: Its EC50 is 3.7 µM.

Question: What about the EC50 [16] of the same molecule?
Answer: The EC50 was 21 µM.

Question: And the EC50 [17]?
Answer: The EC50 was 17 µM.

Question: What about the Emax [18] of the same molecule?
Answer: Its Emax is 118%.

Question: What about the Emax [19] of the same molecule?
Answer: Its Emax is 102%.

Question: And the Ki [20]?
Answer: Its Ki is 9.7 µM.

Question: And the Emax [21]?
Answer: The Emax was 8%.

Question: What about the Ki [22] of the same molecule?
Answer: Its Ki is 6.4 µM.

Question: And the pEC50 [23]?
Answer: Its pEC50 is 5.43 µM.

Question: What does the source list for COc1cccc(CC[N+](C)(C)C)c1?
Answer: Emax [1]: 75%; EC50 [24]: 0.54 µM; Ki [2]: 14 µM; Emax [3]: 100%; EC50 [4]: 9.1 µM; Ki [5]: 52 µM; Ki [6]: 9.1 µM; Emax [25]: 53%; Emax [7]: 92%; EC50 [8]: 7.8 µM; Ki [9]: > 50 µM; EC50 [10]: 6.3 µM; Ki [11]: 81 µM; Activity [12]: inactive; Emax [13]: 43%; EC50 [14]: 0.83 µM; EC50 [15]: 10 µM; EC50 [16]: 12 µM; EC50 [17]: 14 µM; Emax [18]: 133%; Emax [19]: 108%; Emax [21]: 48%; Ki [22]: 33 µM

Question: What does the source list for COc1cccc(CCC[N+](C)(C)C)c1?
Answer: Ki [2]: 0.63 µM; Emax [26]: < 10%; Ki [9]: 0.62 µM; Ki [22]: 0.33 µM
